Experimental data as given in ChEMBL document CHEMBL3232952, “Bisphosphonate prodrugs: synthesis and biological evaluation in HuH7 hepatocarcinoma cells” (Eur J Med Chem, 2014).
Calls of active or inactive are those of the source. The calls are words filed in the database; no cut-off is given here.

How the values were obtained:
[1] = Cytotoxicity against human HuH7 cells at 1 mM after 144 hrs by MTT assay; format: cell-based; details: huh-7, 144 h, 1000 µM
Outline: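 HuH7 cells plated at 5x10⁴ cells/well in complete medium for 24 h, then switched to 2% FCS medium with bisphosphonate (10^-6 to 10^-3 M range) for 144 h. PBS wash, then MTT (2 mg/mL) 4 h at 37 °C, formazan dissolved in DMSO, OD read at 570 nm. Mean ± SD of three independent experiments.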

[2] = Cytotoxicity against human HuH7 cells at 10 uM to 1 mM after 144 hrs by MTT assay; format: functional, Huh-7
Outline: (§1)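 MTT assay. HuH7 cells were seeded at 5x10⁴/well and grown 24 h in complete medium, then switched to 2% FCS medium containing compound (10⁻⁶–10⁻³ M) for 144 h. Cells were washed with PBS, given MTT (2 mg/mL) for 4 h at 37 °C, and formazan was dissolved in DMSO. OD was read at 570 nm. Mean ± SD of three independent experiments.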

Huh-7 [3] = assay: Cytotoxicity against human HuH7 cells at 1 mM after 144 hrs by MTT assay in presence of IBMX; format: functional, cell-based
Outline: (§2)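 MTT viability assay with the cells pretreated with IBMX (1 mM) before compound addition; the pretreatment time is given as 30 min in Methods and 1 h in the legend. Then 144 h exposure in 2% FCS medium, MTT (2 mg/mL) for 4 h at 37 °C, DMSO solubilisation and OD read at 570 nm. Mean ± SD of three independent experiments.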

[4] = Stability of the compound in cell culture medium assessed as [31P] NMR chemical shift after 1 day by [31P]NMR spectroscopy; format: physicochemical; details: 24 h
[5] = Drug metabolism in human HuH7 cell extract assessed as phosphorylated metabolite formation by measuring [31P] NMR chemical shift at 0.5 mM after 5 days by [31P]NMR spectroscopy; format: ADME, cell-based; details: huh-7, 120 h, 500 µM
Huh-7 [6] = assay: Cytotoxicity against human HuH7 cells at 125 uM after 144 hrs by MTT assay in presence of IBMX; format: functional, cell-based; outline: as §2
[7] = Stability of the compound in D2O assessed as [31P] NMR chemical shift after 1 day by [31P]NMR spectroscopy; format: physicochemical; details: 24 h
Serum [8] = assay: Stability in human serum assessed as [31P] NMR chemical shift after 5 days by [31P]NMR spectroscopy; format: ADME, cell-free; details: 120 h
Huh-7 [9] = assay: Induction of apoptosis in human HuH7 cells after 144 hrs by Annexin V/propidium iodide staining-based FACS analysis; format: functional, cell-based
Outline: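 HuH7 cells were exposed to compound for 144 h, then treated and untreated cells were stained with Annexin V and PI. Flow cytometry scored early apoptosis as Ann V⁺/PI⁻ and late apoptosis as Ann V⁺/PI⁺.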

[10] = Stability of the compound in D2O assessed as [31P] NMR chemical shift after 3 days by [31P]NMR spectroscopy; format: physicochemical; details: 72 h
[11] = Stability of the compound in cell culture medium assessed as [31P] NMR chemical shift after 5 days by [31P]NMR spectroscopy; format: physicochemical; details: 120 h
[12] = Cell cycle arrest in human HuH7 cells assessed as accumulation at G1 phase after 144 hrs by […]propidium iodide staining-based FACS analysis; format: functional; details: Huh-7
[13] = Stability in human HuH7 cell extract assessed as compound remaining by measuring [31P] NMR chemical shift at 0.5 mM after 5 days by [31P]NMR spectroscopy; format: ADME, cell-based; details: huh-7, 120 h, 500 µM
[14] = Stability of the compound in cell culture medium assessed as [31P] NMR chemical shift after 3 days by [31P]NMR spectroscopy; format: physicochemical; details: 72 h
Huh-7 [15] = assay: (§3) Antiinvasive activity against human HuH7 cells at 100 uM after 24 hrs by matrigel assay relative to control; format: functional
Outline: (§4)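 Boyden chambers with 8 µm-pore filters coated with Matrigel. 2.5 × 10⁵ HuH7 cells were seeded in the upper well with 100 µM compound. HGF (20 ng/mL) in the lower chamber served as chemoattractant. After 24 h, non-invaded cells were wiped off, and filters were methanol-fixed and haematoxylin-stained. Cells on the lower surface were counted in 10 fields, expressed as % of control; mean ± SD of three independent experiments.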

[16] = Antimigratory activity against human HuH7 cells at 100 uM after 24 hrs relative to control; format: functional; details: Huh-7, 24 h
Outline: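 Migration chambers with the insert undersides coated overnight at 4 °C with fibronectin (100 µg/mL). 2.5 × 10⁵ HuH7 cells were placed in the upper chamber with 100 µM compound, with HGF (20 ng/mL) in the lower chamber. After 24 h, non-migrated cells were scraped off, and cells on the lower face were fixed, stained and counted. Results are % of control set at 100%; triplicate.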

Serum [17] = assay: Stability in human serum assessed as [31P] NMR chemical shift after 1 day by [31P]NMR spectroscopy; format: ADME, cell-free; details: 24 h
[18] = (§5) Cytotoxicity against human HuH7 cells after 144 hrs by MTT assay; format: functional, cell-based; details: Huh-7, 144 h; outline: as §1
Huh-7 [19] = assay: as §5; format: functional, cell-based; outline: as §1
[20] = Cytotoxicity against human HuH7 cells at 250 uM after 144 hrs by MTT assay; format: functional; details: Huh-7, 144 h; outline: as §1
[21] = Stability of the compound in D2O assessed as [31P] NMR chemical shift after 5 days by [31P]NMR spectroscopy; format: physicochemical; details: 120 h
Serum [22] = assay: Stability in human serum assessed as [31P] NMR chemical shift after 3 days by [31P]NMR spectroscopy; format: ADME, cell-free; details: 72 h
[23] = as §3; format: functional, Huh-7; outline: as §4
Huh-7 [24] = assay: Cytotoxicity against human HuH7 cells at 400 uM after 144 hrs by MTT assay in presence of IBMX; format: functional, cell-based
Outline: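 HuH7 cells pretreated with IBMX (1 mM) before bisphosphonate was added. Cells were seeded at 5x10⁴ cells/well and held 24 h in complete medium, then exposed 144 h to compound in 2% FCS medium. Read-out by MTT (2 mg/mL, 4 h, 37 °C), DMSO solubilisation, OD 570 nm. Mean ± SD of three independent experiments.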

CC(C)Cn1c(=O)n(C)c(=O)c2[nH]cnc21 [ISOBUTYLMETHYLXANTHINE]
Activity [1]: Non-toxic

O=P(O)(O)C(O)(c1ccccc1)P(=O)(O)O
inhibition (INH) [2]: 15% | Activity (Huh-7 [3]): Active

O=P(O)(Oc1ccccc1)C(O)(c1ccc(Br)cc1)P(=O)(O)Oc1ccccc1 (stereo not given)
Stability [4]: 12.85 ppm | Drug metabolism [5]: metabolite_detected | Activity (Huh-7 [6]): inactive | Stability [7]: 12.8 ppm | Stability (Serum [8]): 12.8 ppm | Activity (Huh-7 [9]): Active | Stability [10]: 12.78 ppm | Stability [11]: 12.83 ppm | Activity [12]: 58% | Stability [13]: 12.09 ppm | Stability [14]: 12.83 ppm | Activity (Huh-7 [15]): inactive | inhibition at 100 µM [16]: 68% | Stability (Serum [17]): 12.85 ppm | IC50 [18]: 125 µM | inhibition (Huh-7 [19]): Dose-dependent effect | inhibition at 250 µM [20]: 80% | Stability [21]: 12.8 ppm | Stability (Serum [22]): 12.65 ppm

O=P(O)(O)C(O)(c1ccc(Br)cc1)P(=O)(O)Oc1ccccc1 (stereo not given)
IC50 [18]: 100 µM | inhibition (Huh-7 [19]): Dose-dependent effect | inhibition at 250 µM [20]: 80%

O.O=P(O)(O)C(O)(Cn1ccnc1)P(=O)(O)O [ZOLEDRONIC ACID]
Activity [23]: 54% | inhibition at 100 µM [16]: 72% | IC50 [18]: 60 µM | inhibition at 250 µM [20]: 80%

O=P(O)(O)C(O)(c1ccc(Br)cc1)P(=O)(O)O
Activity (Huh-7 [9]): Active | Activity (Huh-7 [24]): Active | Activity [12]: 58% | Activity [23]: 40% | inhibition at 100 µM [16]: 95% | IC50 [18]: 440 µM | inhibition (Huh-7 [19]): Dose-dependent effect

O=P(O)(Oc1ccccc1)C(O)(c1ccccc1)P(=O)(O)Oc1ccccc1 (stereo not given)
Activity (Huh-7 [3]): inactive | IC50 [18]: 555 µM | inhibition (Huh-7 [19]): Dose-dependent effect

COP(=O)(O)C(O)(c1ccc(Br)cc1)P(=O)(O)OC (stereo not given)
inhibition (INH) [2]: 15%
